Holding throughout (assay type): functional
Experiment [1] has as its system Staphylococcus aureus. As to the kind of experiment: Antibacterial activity against methicillin-susceptible Staphylococcus aureus ATCC 29213 by agar dilution method. Summed up: (§1)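 MIC determined by agar dilution on Mueller–Hinton agar against reference strains.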
In general terms: In agar dilution the substance is mixed into plates at graded concentrations.

Experiment [2] relates to Streptococcus pneumoniae. As to the kind of experiment: Antibacterial activity against penicillin intermediate-resistant Streptococcus pneumoniae isolate I2 by agar dilution method. In a few lines:
(§2)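 MIC determined by agar dilution on Mueller–Hinton agar against clinically isolated penicillin-intermediate-resistant S. pneumoniae.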

The subject of experiment [3] is Streptococcus pneumoniae. Put plainly: Antibacterial activity against penicillin-susceptible Streptococcus pneumoniae isolate S1 by agar dilution method. Summed up: (§3)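 MIC measured by agar dilution on Mueller–Hinton agar. Strains were a reference culture and clinically isolated strains. The pneumococcal isolates were penicillin-susceptible clinical isolates.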
Experiment [4] deals with Staphylococcus aureus. Put plainly: Antibacterial activity against methicillin-susceptible Staphylococcus aureus isolate 1 by agar dilution method. Summed up: (§4)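 MIC determined by agar dilution on Mueller–Hinton agar against clinically isolated methicillin-susceptible S. aureus.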
The subject of experiment [5] is Streptococcus pneumoniae. Put plainly: Antibacterial activity against Streptococcus pneumoniae ATCC 49619 by agar dilution method. As to conditions: ATCC49619. In a few lines: as §1
Experiment [6] deals with Streptococcus pneumoniae. As to the kind of experiment: Antibacterial activity against penicillin-susceptible Streptococcus pneumoniae isolate S2 by agar dilution method. In a few lines: as §3
Experiment [7] has as its system Staphylococcus aureus. As to the kind of experiment: Antibacterial activity against methicillin-resistant Staphylococcus aureus 2 by agar dilution method. In a few lines:
(§5)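 MIC determined by agar dilution on Mueller–Hinton agar against clinical strains of methicillin-resistant S. aureus.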

Experiment [8] deals with Staphylococcus aureus. Put plainly: Antibacterial activity against methicillin-resistant Staphylococcus aureus 3 by agar dilution method. Summed up:
as §5

Experiment [9] relates to Streptococcus pneumoniae. As to the kind of experiment: Antibacterial activity against penicillin intermediate-resistant Streptococcus pneumoniae isolate I3 by agar dilution method. Summed up: as §2
The test system of experiment [10] is Streptococcus pyogenes. As to the kind of experiment: Antibacterial activity against Streptococcus pyogenes ATCC 8668 by agar dilution method. Summed up: as §3
Experiment [11] relates to Staphylococcus aureus. As to the kind of experiment: Antibacterial activity against methicillin-susceptible Staphylococcus aureus isolate 2 by agar dilution method. Summed up:
as §4

Experiment [12] concerns Staphylococcus aureus. As to the kind of experiment: Antibacterial activity against methicillin-resistant Staphylococcus aureus 1 by agar dilution method. In a few lines: as §5
Experiment [13] deals with Streptococcus pyogenes. Put plainly: Antibacterial activity against Streptococcus pyogenes isolate 1 by agar dilution method. Summed up: as §3
The subject of experiment [14] is Staphylococcus aureus. As to the kind of experiment: Antibacterial activity against methicillin-susceptible Staphylococcus aureus isolate 3 by agar dilution method. Summed up: as §4
In experiment [15] the test system is Streptococcus pneumoniae. As to the kind of experiment: Antibacterial activity against penicillin intermediate-resistant Streptococcus pneumoniae isolate I1 by agar dilution method. In a few lines:
as §2

Experiment [16] concerns Streptococcus pyogenes. As to the kind of experiment: Antibacterial activity against Streptococcus pyogenes isolate 3 by agar dilution method. Summed up: as §3
In experiment [17] the test system is Streptococcus pyogenes. As to the kind of experiment: Antibacterial activity against Streptococcus pyogenes isolate 2 by agar dilution method. Summed up: as §3

In ChEMBL document CHEMBL1156205, “Synthesis and antibacterial activity of new 9-O-arylpropenyloxime ketolides” (2010) one finds MIC data, which are given here for five molecules.

In brackets after ≈: the same amount, converted by molar mass.

On to `CC[C@H]1OC(=O)[C@H](C)C(=O)[C@H](C)[C@@H](O[C@@H]2O[C@H](C)C[C@H](N(C)C)[C@H]2O)[C@](C)(OC)C[C@@H](C)/C(=N\OC/C=C/c2cccc(OC)c2)[C@H](C)[C@@H](O)[C@]1(C)O`, for which the MIC in the experiment on Staphylococcus aureus [1] is 2 µg/mL (≈ 2.67 µM); against Streptococcus pneumoniae [2], 1 µg/mL (≈ 1.34 µM); against Streptococcus pneumoniae [3], 0.25 µg/mL (≈ 0.334 µM); in the experiment on Staphylococcus aureus [4] it was 2 µg/mL (≈ 2.67 µM); in the experiment with Streptococcus pneumoniae [5], 1 µg/mL (≈ 1.34 µM); with Streptococcus pneumoniae [6], 0.25 µg/mL (≈ 0.334 µM). Further, the MIC against Staphylococcus aureus [7] amounted to 128 µg/mL (≈ 171 µM); with Staphylococcus aureus [8], 2 µg/mL (≈ 2.67 µM); against Streptococcus pneumoniae [9], 64 µg/mL (≈ 85.5 µM); against Streptococcus pyogenes [10], 1 µg/mL (≈ 1.34 µM); against Staphylococcus aureus [11] it was 2 µg/mL (≈ 2.67 µM); against Staphylococcus aureus [12], 128 µg/mL (≈ 171 µM). Moreover, the MIC in the experiment with Streptococcus pyogenes [13] worked out at 0.25 µg/mL (≈ 0.334 µM); against Staphylococcus aureus [14], 2 µg/mL (≈ 2.67 µM); against Streptococcus pneumoniae [15] it was 64 µg/mL (≈ 85.5 µM); in the experiment with Streptococcus pyogenes [16], 1 µg/mL (≈ 1.34 µM); against Streptococcus pyogenes [17] it was 1 µg/mL (≈ 1.34 µM).

`CC[C@H]1OC(=O)[C@H](C)C(=O)[C@H](C)[C@@H](O[C@@H]2O[C@H](C)C[C@H](N(C)C)[C@H]2O)[C@](C)(OC)C[C@@H](C)/C(=N\OC/C=C/c2cccs2)[C@H](C)[C@@H](O)[C@]1(C)O`: the MIC in the experiment with Staphylococcus aureus [1] was determined as 0.5 µg/mL (≈ 0.69 µM); in the experiment on Streptococcus pneumoniae [2], 0.125 µg/mL (≈ 0.172 µM); in the experiment on Streptococcus pneumoniae [3], 0.06 µg/mL (≈ 0.0828 µM); in the experiment with Staphylococcus aureus [4], 0.5 µg/mL (≈ 0.69 µM); in the experiment with Streptococcus pneumoniae [5], 0.06 µg/mL (≈ 0.0828 µM); in the experiment with Streptococcus pneumoniae [6] it was 0.06 µg/mL (≈ 0.0828 µM). Also, the MIC against Staphylococcus aureus [7] worked out at 128 µg/mL (≈ 177 µM); in the experiment on Staphylococcus aureus [8], 0.25 µg/mL (≈ 0.345 µM); against Streptococcus pneumoniae [9] it was 0.125 µg/mL (≈ 0.172 µM); against Streptococcus pyogenes [10], 0.06 µg/mL (≈ 0.0828 µM); with Staphylococcus aureus [11] it was 0.25 µg/mL (≈ 0.345 µM); in the experiment with Staphylococcus aureus [12], 128 µg/mL (≈ 177 µM). In addition, the MIC stood at 0.06 µg/mL (≈ 0.0828 µM) in the experiment with Streptococcus pyogenes [13]; 0.25 µg/mL (≈ 0.345 µM) against Staphylococcus aureus [14]; 32 µg/mL (≈ 44.1 µM) against Streptococcus pneumoniae [15]; 0.06 µg/mL (≈ 0.0828 µM) in the experiment on Streptococcus pyogenes [16]; 0.06 µg/mL (≈ 0.0828 µM) in the experiment with Streptococcus pyogenes [17].

With `CC[C@H]1OC(=O)[C@H](C)C(=O)[C@H](C)[C@@H](O[C@@H]2O[C@H](C)C[C@H](N(C)C)[C@H]2O)[C@](C)(OC)C[C@@H](C)/C(=N\OC/C=C/c2ccc3c(c2)CCC3=O)[C@H](C)[C@@H](O)[C@]1(C)O`, the MIC against Staphylococcus aureus [1] came to 1 µg/mL (≈ 1.29 µM); in the experiment on Streptococcus pneumoniae [2], 0.25 µg/mL (≈ 0.323 µM); with Streptococcus pneumoniae [3], 0.06 µg/mL (≈ 0.0776 µM); against Staphylococcus aureus [4], 1 µg/mL (≈ 1.29 µM); against Streptococcus pneumoniae [5], 0.25 µg/mL (≈ 0.323 µM); against Streptococcus pneumoniae [6], 0.06 µg/mL (≈ 0.0776 µM). Besides, the MIC with Staphylococcus aureus [7] came out at 128 µg/mL (≈ 166 µM); in the experiment on Staphylococcus aureus [8], 1 µg/mL (≈ 1.29 µM); in the experiment on Streptococcus pneumoniae [9], 8 µg/mL (≈ 10.3 µM); in the experiment with Streptococcus pyogenes [10], 0.25 µg/mL (≈ 0.323 µM); against Staphylococcus aureus [11] it was 1 µg/mL (≈ 1.29 µM); against Staphylococcus aureus [12] it was 128 µg/mL (≈ 166 µM). For the same molecule, the MIC is 0.06 µg/mL (≈ 0.0776 µM) against Streptococcus pyogenes [13]; 1 µg/mL (≈ 1.29 µM) in the experiment with Staphylococcus aureus [14]; 64 µg/mL (≈ 82.8 µM) in the experiment with Streptococcus pneumoniae [15]; 0.25 µg/mL (≈ 0.323 µM) in the experiment on Streptococcus pyogenes [16]; 0.25 µg/mL (≈ 0.323 µM) with Streptococcus pyogenes [17].

Turning to `CC[C@H]1OC(=O)[C@H](C)C(=O)[C@H](C)[C@@H](O[C@@H]2O[C@H](C)C[C@H](N(C)C)[C@H]2O)[C@](C)(OC)C[C@@H](C)/C(=N\OC/C=C/c2cccnc2)[C@H](C)[C@@H](O)[C@]1(C)O`, the MIC with Staphylococcus aureus [1] was 0.5 µg/mL (≈ 0.695 µM); in the experiment with Streptococcus pneumoniae [2], 0.25 µg/mL (≈ 0.347 µM); against Streptococcus pneumoniae [3] it was 0.06 µg/mL (≈ 0.0833 µM); in the experiment on Staphylococcus aureus [4], 0.25 µg/mL (≈ 0.347 µM); in the experiment with Streptococcus pneumoniae [5] it was 0.125 µg/mL (≈ 0.174 µM); against Streptococcus pneumoniae [6], 0.06 µg/mL (≈ 0.0833 µM). For the same molecule, the MIC with Staphylococcus aureus [7] stood at 128 µg/mL (≈ 178 µM); in the experiment with Staphylococcus aureus [8], 0.5 µg/mL (≈ 0.695 µM); in the experiment with Streptococcus pneumoniae [9], 0.06 µg/mL (≈ 0.0833 µM); against Streptococcus pyogenes [10], 0.25 µg/mL (≈ 0.347 µM); against Staphylococcus aureus [11] it was 0.25 µg/mL (≈ 0.347 µM); in the experiment on Staphylococcus aureus [12], 128 µg/mL (≈ 178 µM). Also, the MIC in the experiment on Streptococcus pyogenes [13] worked out at 0.06 µg/mL (≈ 0.0833 µM); in the experiment with Staphylococcus aureus [14], 0.25 µg/mL (≈ 0.347 µM); with Streptococcus pneumoniae [15], 64 µg/mL (≈ 88.9 µM); in the experiment with Streptococcus pyogenes [16], 0.06 µg/mL (≈ 0.0833 µM); against Streptococcus pyogenes [17], 0.06 µg/mL (≈ 0.0833 µM).

For `CC[C@H]1OC(=O)[C@H](C)C(=O)[C@H](C)[C@@H](O[C@@H]2O[C@H](C)C[C@H](N(C)C)[C@H]2O)[C@](C)(OC)C[C@@H](C)/C(=N\OC/C=C/c2ccc3[nH]ccc3c2)[C@H](C)[C@@H](O)[C@]1(C)O`, the MIC in the experiment with Staphylococcus aureus [1] amounted to 1 µg/mL (≈ 1.32 µM); in the experiment on Streptococcus pneumoniae [2], 0.25 µg/mL (≈ 0.33 µM); against Streptococcus pneumoniae [3] it was 0.06 µg/mL (≈ 0.0792 µM); in the experiment with Staphylococcus aureus [4], 1 µg/mL (≈ 1.32 µM); with Streptococcus pneumoniae [5], 0.25 µg/mL (≈ 0.33 µM); in the experiment with Streptococcus pneumoniae [6], 0.06 µg/mL (≈ 0.0792 µM). The MIC was 128 µg/mL (≈ 169 µM) against Staphylococcus aureus [7]; 1 µg/mL (≈ 1.32 µM) in the experiment on Staphylococcus aureus [8]; 0.25 µg/mL (≈ 0.33 µM) against Streptococcus pneumoniae [9]; 0.25 µg/mL (≈ 0.33 µM) with Streptococcus pyogenes [10]; 1 µg/mL (≈ 1.32 µM) in the experiment on Staphylococcus aureus [11]; 128 µg/mL (≈ 169 µM) against Staphylococcus aureus [12]. Also, the MIC against Streptococcus pyogenes [13] is 0.06 µg/mL (≈ 0.0792 µM); against Staphylococcus aureus [14], 1 µg/mL (≈ 1.32 µM); with Streptococcus pneumoniae [15], 32 µg/mL (≈ 42.2 µM); against Streptococcus pyogenes [16], 0.25 µg/mL (≈ 0.33 µM); with Streptococcus pyogenes [17], 0.25 µg/mL (≈ 0.33 µM).

For orientation: MIC means the lowest concentration that inhibits growth of the organism. A high value points to a less susceptible organism.
